Measured values from different studies.
Target: Sodium-dependent dopamine transporter (SLC6A3, Homo sapiens, UniProt Q01959)

SMILES	test	endpoint	result
CN1[C@H]2CC[C@@H]1[C@@H](c1cc(-c3ccccc3)no1)[C@H](OC(c1ccc(F)cc1)c1ccc(F)cc1)C2	ligand displacement, radioligand	Ki	28 nM
Fc1ccccc1C(Cc1ccccc1)N1CCCC1 (stereo not shown)	ligand displacement, radioligand	Ki	327 nM
CC(NCc1ccccc1)C(=O)c1ccc2c(c1)OCO2 (stereo not shown)	ligand displacement, radioligand	Ki	< 100 nM
NCCc1ccc(Oc2ccc(O)cc2)c(I)c1	ligand displacement, radioligand	IC50	800 nM
CNc1nc2cc(OCCCCN3CCN(c4cccc(Cl)c4Cl)CC3)ccc2s1	ligand displacement, radioligand	Ki	2800 nM
CNC(C)(C)C(=O)c1ccccc1	calcium signal, agonist, fluorescence	EC50	590 nM
CCC[C@@H](C(=O)c1ccc(C)cc1)N1CCCC1	transporter uptake, inhibitor, radiometric	IC50	6.2 nM
C[C@@H](CN1CCC(Cc2ccccc2)CC1)[C@@H](O)c1ccc(O)cc1 (relative stereo)	ligand displacement, radioligand	Ki	6000 nM
CN[C@@H](C)C(=O)c1ccccc1	calcium signal, agonist, fluorescence	EC50	240 nM
CN[C@]1(c2ccccc2Cl)CCCCC1=O	ligand displacement, radioligand	IC50	> 100000 nM
